Experiment [1] can be described thus: Antiplatelet aggregation activity against adenosine diphosphate-induced human platelet rich plasma assessed as inhibition of platelet aggregation by turbidimetric method. The format is functional. Conditions: Homo sapiens, Platelet, Plasma. A digest of the protocol:
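Human PRP, prepared by two-step centrifugation and adjusted to 330 000 platelets/μL with PPP. Compound was preincubated 5 min at 37 °C in 0.5% DMSO, then 20 μM ADP was added. OD626 was read kinetically for 15 min at 37 °C with mixing between reads.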

The target of a further experiment is P2Y purinoceptor 12 (Homo sapiens, UniProt Q9H244). Nature of the experiment: Displacement of [33P]ADP from human recombinant P2Y12 receptor expressed in CHO cells. The format is cell-based. In a few lines: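 Washed membranes from CHO cells expressing synthetic human P2Y12, incubated 1 h at room temperature with 0.2 nM 33P-MeSADP in 50 mM Tris/100 mM NaCl/1 mM EDTA. Compound was tested as a 7-point 3-fold series in triplicate. Nonspecific binding was defined with 300 nM 2-MeSADP, followed by filtration.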
Sequence of P2Y purinoceptor 12 (Q9H244 whole entry): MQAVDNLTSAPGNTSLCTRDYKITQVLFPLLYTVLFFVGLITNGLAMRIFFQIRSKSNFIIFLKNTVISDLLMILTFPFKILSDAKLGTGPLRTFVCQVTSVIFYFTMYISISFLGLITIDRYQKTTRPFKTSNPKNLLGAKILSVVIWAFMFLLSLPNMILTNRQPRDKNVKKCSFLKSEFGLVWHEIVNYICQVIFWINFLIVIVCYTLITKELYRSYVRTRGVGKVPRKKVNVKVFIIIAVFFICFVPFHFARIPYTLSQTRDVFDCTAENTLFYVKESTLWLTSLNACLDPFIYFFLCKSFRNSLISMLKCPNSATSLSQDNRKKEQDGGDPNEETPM

Usually IC50 stands for the concentration that inhibits the measured activity by half. `CCCOC(=O)N1CCN(C(=O)[C@H](CCC(=O)O)NC(=O)c2cccc(-c3ccccc3)n2)CC1`: the half-inhibitory concentration (IC50) in experiment [1] came to 62 µM.
What is called Ki is the equilibrium dissociation constant of an inhibitor or competing ligand from its target. Regarding `CCCCNC(=S)N1CCN(C(=O)[C@H](CCC(=O)O)NC(=O)c2cccc(-c3ccccc3)n2)CC1`, at P2Y purinoceptor 12, the Ki is 0.008 µM. The 50% inhibitory concentration (IC50) in experiment [1] stood at 56 µM.
On to `Cc1cccc(N2CCN(C(=O)[C@H](CCC(=O)O)NC(=O)c3cccc(-c4ccccc4)n3)CC2)c1`, for which the concentration for half-maximal inhibition (IC50) in experiment [1] is more than 100 µM.
Consider `CCOC(=O)N1CCN(C(=O)[C@H](CCC(=O)O)NC(=O)c2cc(-c3ccccc3)cc(-c3ccccc3)c2)CC1`, for which the Ki on P2Y purinoceptor 12 came to 0.373 µM. Also, in experiment [1], the IC50 is more than 100 µM.
In the case of `CCCCCOC(=O)N1CCN(C(=O)[C@H](CCC(=O)O)NC(=O)c2cc(N(C)CCOC)cc(-c3ccccc3)n2)CC1`, on P2Y purinoceptor 12, the inhibitory constant (Ki) was 0.0021 µM. Besides, the IC50 in experiment [1] was more than 100 µM.
`CCCCCCCCOC(=O)N1CCN(C(=O)[C@H](CCC(=O)O)NC(=O)c2cccc(-c3ccccc3)n2)CC1`: in experiment [1], the half-maximal inhibitory concentration (IC50) is more than 100 µM.
With `O=C(O)CC[C@H](NC(=O)c1cccc(-c2ccccc2)n1)C(=O)N1CCN(C(=O)OCCC2CC2)CC1`, the Ki at P2Y purinoceptor 12 is 0.015 µM. Further, in experiment [1], the concentration for half-maximal inhibition (IC50) was more than 100 µM.
For the compound `O=C(O)CC[C@H](NC(=O)c1cccc(-c2ccccc2)n1)C(=O)N1CCN(C(=O)OCC(F)(F)F)CC1`, on P2Y purinoceptor 12, the Ki was found to be 0.094 µM. Moreover, the IC50 in experiment [1] was more than 100 µM.
For `CCOC(=O)N1CCN(C(=O)[C@H](CCC(=O)O)NC(=O)c2cc(N(C)C)cc(-c3ccccc3)n2)CC1`, on P2Y purinoceptor 12, the Ki turned out to be 0.045 µM. The concentration for half-maximal inhibition (IC50) in experiment [1] was more than 100 µM.
On to `CCCCCCOC(=O)N1CCN(C(=O)[C@H](CCC(=O)O)NC(=O)c2cccc(-c3ccccc3)n2)CC1`, for which, in experiment [1], the concentration for half-maximal inhibition (IC50) came out at 19 µM.
With `Cc1cccc(N2CCN(C(=O)[C@H](CCC(=O)O)NC(=O)c3cc(-c4ccccc4)cc(-c4ccccc4)n3)CC2)c1`, the inhibition constant Ki on P2Y purinoceptor 12 came to 0.15 µM. The half-maximal inhibitory concentration (IC50) in experiment [1] was more than 100 µM.
For `CCCCCNC(=S)N1CCN(C(=O)[C@H](CCC(=O)O)NC(=O)c2cccc(-c3ccccc3)n2)CC1` the same measures were 0.006 µM and 42 µM.
Consider `CCS(=O)(=O)N1CCN(C(=O)[C@H](CCC(=O)O)NC(=O)c2cccc(-c3ccccc3)n2)CC1`, for which the inhibition constant (Ki) on P2Y purinoceptor 12 was more than 3.59 µM. The IC50 in experiment [1] was more than 100 µM.
Regarding `CCCCCN1CCN(C(=O)[C@H](CCC(=O)O)NC(=O)c2cccc(-c3ccccc3)n2)CC1`, on P2Y purinoceptor 12, the Ki is more than 3.59 µM. Moreover, in experiment [1], the half-maximal inhibitory concentration (IC50) was more than 100 µM.
For the compound `CCOC(=O)N1CCN(C(=O)[C@H](CCC(=O)O)NC(=O)c2ccccn2)CC1`, the inhibitory constant (Ki) at P2Y purinoceptor 12 is more than 5.4 µM. Further, in experiment [1], the half-inhibitory concentration (IC50) was more than 100 µM.
Regarding `COC(=O)N1CCN(C(=O)[C@H](CCC(=O)O)NC(=O)c2cccc(-c3ccccc3)n2)CC1`, the IC50 in experiment [1] was more than 100 µM.
Turning to `CCCCCOC(=O)N1CCN(C(=O)[C@H](CCC(=O)O)NC(=O)c2cc(NC(=O)COC)cc(-c3ccccc3)n2)CC1`, the inhibition constant Ki on P2Y purinoceptor 12 is 0.025 µM. The half-maximal inhibitory concentration (IC50) in experiment [1] was more than 10 µM.
Regarding `CCC(=O)N1CCN(C(=O)[C@H](CCC(=O)O)NC(=O)c2cccc(-c3ccccc3)n2)CC1`, the Ki at P2Y purinoceptor 12 was more than 3.59 µM. Also, in experiment [1], the IC50 was more than 100 µM.
In the same order, the values of `CC(C)CCOC(=O)N1CCN(C(=O)[C@H](CCC(=O)O)NC(=O)c2cccc(-c3ccccc3)n2)CC1` are 0.033 µM and 88 µM.
For `O=C(O)CC[C@H](NC(=O)c1cccc(-c2ccccc2)n1)C(=O)N1CCN(C(=O)c2ccccc2)CC1` the same measures were 1.88 µM and more than 100 µM.
Turning to `CCNC(=S)N1CCN(C(=O)[C@H](CCC(=O)O)NC(=O)c2cccc(-c3ccccc3)n2)CC1`, the Ki at P2Y purinoceptor 12 was found to be 0.009 µM. Also, in experiment [1], the half-maximal inhibitory concentration (IC50) was found to be 39 µM.
For `C#CCCOC(=O)N1CCN(C(=O)[C@H](CCC(=O)O)NC(=O)c2cccc(-c3ccccc3)n2)CC1` the same measures were 0.079 µM and more than 100 µM.
In the same order, the values of `CCOC(=O)N1CCN(C(=O)[C@H](CCC(=O)O)NC(=O)c2cc(-c3ccccc3)ccn2)CC1` are more than 5.7 µM and more than 100 µM.
In the same order, the values of `O=C(O)CC[C@H](NC(=O)c1cccc(-c2ccccc2)n1)C(=O)N1CCN(C(=O)OCCCC(F)(F)F)CC1` are 0.018 µM and 70 µM.
With `O=C(O)CC[C@H](NC(=O)c1cccc(-c2ccccc2)n1)C(=O)N1CCN(C(=O)OCC2CCCC2)CC1`, on P2Y purinoceptor 12, the inhibitory constant (Ki) stood at 0.046 µM. In addition, in experiment [1], the half-maximal inhibitory concentration (IC50) worked out at 82 µM.
In the case of `CCCCS(=O)(=O)N1CCN(C(=O)[C@H](CCC(=O)O)NC(=O)c2cccc(-c3ccccc3)n2)CC1`, the Ki on P2Y purinoceptor 12 is more than 3.59 µM. In addition, in experiment [1], the IC50 is more than 100 µM.
In the same order, the values of `O=C(O)CC[C@H](NC(=O)c1cccc(-c2ccccc2)n1)C(=O)N1CCN(S(=O)(=O)c2ccccc2)CC1` are 0.842 µM and more than 100 µM.
In the same order, the values of `CC(C)(C)CCOC(=O)N1CCN(C(=O)[C@H](CCC(=O)O)NC(=O)c2cccc(-c3ccccc3)n2)CC1` are 0.042 µM and more than 100 µM.
Regarding `O=C(O)CC[C@H](NC(=O)c1cccc(-c2ccccc2)n1)C(=O)N1CCN(C(=O)OC2CCCC2)CC1`, at P2Y purinoceptor 12, the inhibition constant Ki is 0.047 µM. Moreover, the concentration for half-maximal inhibition (IC50) in experiment [1] is more than 100 µM.
In the same order, the values of `CCOC(=O)N1CCN(C(=O)CNC(=O)c2cc(-c3ccccc3)cc(-c3ccccc3)n2)CC1` are 0.733 µM and more than 50 µM.
For `CCOC(=O)N1CCN(C(=O)[C@H](CCC(=O)O)NC(=O)c2cc(-c3ccccc3)nc(-c3ccccc3)n2)CC1`, the Ki at P2Y purinoceptor 12 came out at 0.356 µM. Further, the IC50 in experiment [1] was more than 100 µM.
For `O=C(O)CC[C@H](NC(=O)c1cccc(-c2ccccc2)n1)C(=O)N1CCN(C(=O)OCC2CCC2)CC1` the same measures were 0.028 µM and more than 100 µM.
For `CCCCCOC(=O)N1CCN(C(=O)[C@H](CCC(=O)O)NC(=O)c2cc(NC(C)=O)cc(-c3ccccc3)n2)CC1` the same measures were 0.0062 µM and more than 10 µM.
For `CC(C)C(=O)N1CCN(C(=O)[C@H](CCC(=O)O)NC(=O)c2cccc(-c3ccccc3)n2)CC1` the same measures were more than 3.59 µM and more than 100 µM.
Take `CCOC(=O)N1CCN(C(=O)[C@H](CCC(=O)O)NC(=O)c2cc(-c3ccccc3)cc(-c3ccccc3)n2)CC1`: the Ki on P2Y purinoceptor 12 is 0.015 µM. Besides, the 50% inhibitory concentration (IC50) in experiment [1] was determined as 76 µM.
In the same order, the values of `O=C(O)CC[C@H](NC(=O)c1cccc(-c2ccccc2)n1)C(=O)N1CCN(C(=O)Nc2ccccc2)CC1` are 0.842 µM and more than 100 µM.
In the same order, the values of `Cc1cccc(N2CCN(C(=O)[C@H](CCC(=O)O)NC(=O)c3cccc(-c4ccccc4)c3)CC2)c1` are 1.31 µM and more than 100 µM.
Take `CCCCOC(=O)N1CCN(C(=O)[C@H](CCC(=O)O)NC(=O)c2cccc(-c3ccccc3)n2)CC1`: the IC50 in experiment [1] is 28 µM.
In the case of `CCNC(=O)N1CCN(C(=O)[C@H](CCC(=O)O)NC(=O)c2cccc(-c3ccccc3)n2)CC1`, the inhibition constant Ki at P2Y purinoceptor 12 came out at 0.288 µM. Also, in experiment [1], the IC50 came to 80 µM.
For `CCCCOC(=O)N1CCN(C(=O)[C@H](CCC(=O)O)NC(=O)c2cc(N(C)CCOC)cc(-c3ccccc3)n2)CC1`, on P2Y purinoceptor 12, the inhibitory constant (Ki) was found to be 0.004 µM. In addition, the half-inhibitory concentration (IC50) in experiment [1] is more than 100 µM.
For `CCCCCOC(=O)N1CCN(C(=O)[C@H](CCC(=O)O)NC(=O)c2cc(CCCCCO)cc(-c3ccccc3)n2)CC1` the same measures were 0.0028 µM and more than 10 µM.
Consider `CCCCCOC(=O)N1CCN(C(=O)[C@H](CCC(=O)O)NC(=O)c2cccc(-c3ccccc3)n2)CC1`, for which the IC50 in experiment [1] turned out to be 15 µM.
With `CCCCCOC(=O)N1CCN(C(=O)[C@H](CCC(=O)O)NC(=O)c2cc(NC(=O)CN3CCOCC3)cc(-c3ccccc3)n2)CC1`, the Ki at P2Y purinoceptor 12 was 0.003 µM. Further, in experiment [1], the half-inhibitory concentration (IC50) was more than 10 µM.
For `COCCOC(=O)N1CCN(C(=O)[C@H](CCC(=O)O)NC(=O)c2cccc(-c3ccccc3)n2)CC1` the same measures were 0.492 µM and more than 100 µM.
In the same order, the values of `CN(C)CC(=O)N1CCN(C(=O)[C@H](CCC(=O)O)NC(=O)c2cccc(-c3ccccc3)n2)CC1` are more than 3.59 µM and more than 100 µM.
For `CCOC(=O)N1CCN(C(=O)CNC(=O)c2cccc(-c3ccccc3)n2)CC1` the same measures were 1.61 µM and more than 100 µM.
Turning to `O=C(O)CC[C@H](NC(=O)c1cccc(-c2ccccc2)n1)C(=O)N1CCN(C(=O)OC2CCCCC2)CC1`, on P2Y purinoceptor 12, the inhibition constant (Ki) was determined as 0.044 µM. Also, the IC50 in experiment [1] was more than 100 µM.
In the case of `CCCCCCCOC(=O)N1CCN(C(=O)[C@H](CCC(=O)O)NC(=O)c2cccc(-c3ccccc3)n2)CC1`, the IC50 in experiment [1] stood at 56 µM.
On to `CCCCCCNC(=O)N1CCN(C(=O)[C@H](CCC(=O)O)NC(=O)c2cccc(-c3ccccc3)n2)CC1`, for which, on P2Y purinoceptor 12, the inhibition constant (Ki) was determined as 0.054 µM. The half-maximal inhibitory concentration (IC50) in experiment [1] was more than 100 µM.
For `CCCCCOC(=O)N1CCN(C(=O)[C@H](CCC(=O)O)NC(=O)c2cc(NC(=O)C3CCOCC3)cc(-c3ccccc3)n2)CC1` the same measures were 0.0085 µM and more than 10 µM.
With `CCCS(=O)(=O)N1CCN(C(=O)[C@H](CCC(=O)O)NC(=O)c2cccc(-c3ccccc3)n2)CC1`, the Ki on P2Y purinoceptor 12 was more than 3.59 µM. Also, the IC50 in experiment [1] is more than 100 µM.
In the same order, the values of `CCCCCNC(=O)N1CCN(C(=O)[C@H](CCC(=O)O)NC(=O)c2cccc(-c3ccccc3)n2)CC1` are 0.055 µM and more than 100 µM.
For `CCCCCOC(=O)N1CCN(C(=O)[C@H](CCC(=O)O)NC(=O)c2cc(NC(=O)NC(C)C)cc(-c3ccccc3)n2)CC1` the same measures were 0.0027 µM and more than 10 µM.
For `CC(C)CN1CCN(C(=O)[C@H](CCC(=O)O)NC(=O)c2cccc(-c3ccccc3)n2)CC1` the same measures were more than 3.8 µM and more than 100 µM.
Turning to `CCCCCCN1CCN(C(=O)[C@H](CCC(=O)O)NC(=O)c2cccc(-c3ccccc3)n2)CC1`, the inhibition constant (Ki) on P2Y purinoceptor 12 was more than 2.71 µM. Also, the IC50 in experiment [1] is more than 100 µM.
On to `CCCN1CCN(C(=O)[C@H](CCC(=O)O)NC(=O)c2cccc(-c3ccccc3)n2)CC1`, for which, on P2Y purinoceptor 12, the inhibitory constant (Ki) was more than 3.8 µM. Also, the 50% inhibitory concentration (IC50) in experiment [1] is more than 100 µM.
For `CCCCCS(=O)(=O)N1CCN(C(=O)[C@H](CCC(=O)O)NC(=O)c2cccc(-c3ccccc3)n2)CC1` the same measures were more than 3.59 µM and more than 100 µM.

The values above are taken from ChEMBL document CHEMBL1157562, “Piperazinyl glutamate pyridines as potent orally bioavailable P2Y12 antagonists for inhibition of platelet aggregation” (J Med Chem, 2010).
